# Results published in article PMC10925246 (bioRxiv, 2024).
# Ends that are not written are not given here.
# Tests used:
# P. aeruginosa PA14 [1] = test: Polyamine toxicity for PA14; format: cell-based, Pseudomonas aeruginosa; conditions: 10^6 cfu/ml PA14, 30 mOsm/l, alamarBlue; n = 3 experiments
# P. aeruginosa PA14 [2] = format: cell-based, Pseudomonas aeruginosa; conditions: for minimum inhibitory concentration (MIC): PA14, CFU assay
# [3] = tested on: ^14C-spermidine uptake by PA14; test: Polyamine transport assay; format: cell-based, Pseudomonas aeruginosa; conditions: 10 and 25 µM, 45 min 35°C pretreatment, n = 3 experiments
# Summary of the method: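 PA14 (0.8×10^8 cfu in 100 µl dilute phosphate saline) was pre-incubated 45 min at 35°C with or without 10 or 25 µM test peptide. Cells were then given 1 µl of 10 mM [1,4-14C]spermidine stock (0.1 mCi/ml) for 15 min at 35°C. Pellets were washed four times with phosphate-buffered saline and counted by liquid scintillation, last wash also counted. Molecules per cell were estimated from a spermidine standard curve.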
# [4] = tested on: PA14 feoB, potH and yaiW transposon mutants; test: CFU killing assay of PA14 transposon mutants; format: cell-based, Pseudomonas aeruginosa; conditions: 10^6 cfu/ml, 30 mOsm/l; n = 3 experiments
# Summary of the method: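 Suspensions were exposed to test peptide or left untreated ~8 h at 35°C. 2 µl were spotted on LB agar, with or without selective antibiotic, incubated overnight at 37°C and imaged; n = 3 experiments.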
# thrombin = thrombin (Homo sapiens, UniProt P00734); test: N-104 affinity column screen of human tears, thrombin western blot; format: binding; conditions: pooled human basal tears, 5 hours 4°C, KCl elution, anti-thrombin western blot
# Summary of the method: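 Basal tears were collected 5 min on Schirmer strips after 0.5% proparacaine, eluted at 4°C in phosphate-buffered saline and pooled (170 µl). The pool was diluted fivefold with protease inhibitors, agarose-precleared, and split by protein between test-peptide and control-peptide columns for 5 h at 4°C. Elution was 0.3/0.5/1.0 M KCl; the 0.5 M eluate went to MS (human UniProt search). Unboiled fractions: 4–20% SDS-PAGE, polyclonal anti-thrombin 1 µg/ml overnight 4°C, LI-COR detection.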
# [5] = tested on: PA14 pathogenesis in C. elegans N2; test: C. elegans - PA14 liquid infection; format: in vivo, Caenorhabditis elegans; conditions: SYTOX Orange uptake of dead worms
# Summary of the method: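 Young adult worms (raised from L1 on NGM with E. coli OP50 at room temperature, washed off in M9, pelleted 1200×g 2 min) were placed ~50 per well in 150 µl 90% M9/10% LB. They were incubated aerobically with an equal volume of PA14, feoB/potH/yaiW transposon mutants, or OP50, diluted to 10^7 cfu/ml and pre-treated with 50 µM test peptide for 5 h at 35°C. After 3 days, equal volume 6 µM SYTOX Orange was added; imaged next day, transmitted and 535/610 nm fluorescence.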
# P. aeruginosa PA14 [6] = test: N-104 resistance assay over 30 generations; format: cell-based, Pseudomonas aeruginosa; conditions: through 30 generations, sub-MIC and MIC exposure; n = 2 experiments
# PotH = biological target: T1, PotH (Escherichia coli, UniProt P31135); format: binding, E. coli; conditions: overnight 4°C, 0.15 M NaCl; eluted with 0.5 and 1 M KCl, not 0.3 M KCl; n = 3 experiments
# T1 sequence (P31135 1-317): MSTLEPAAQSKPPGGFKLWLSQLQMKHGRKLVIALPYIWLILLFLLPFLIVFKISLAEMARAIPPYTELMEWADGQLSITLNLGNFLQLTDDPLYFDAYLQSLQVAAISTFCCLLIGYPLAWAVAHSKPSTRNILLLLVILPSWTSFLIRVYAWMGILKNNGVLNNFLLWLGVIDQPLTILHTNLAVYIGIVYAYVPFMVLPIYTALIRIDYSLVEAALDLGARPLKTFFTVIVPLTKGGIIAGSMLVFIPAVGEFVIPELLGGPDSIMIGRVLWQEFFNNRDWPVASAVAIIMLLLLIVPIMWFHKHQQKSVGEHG
# Summary of the method: (§1)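 Cys-extended test peptide (2 mg) was coupled to SulfoLink resin in 50 mM Tris pH 8.5, 5 mM EDTA, 3 h room temperature. His-tagged transporter was Ni-Sepharose purified (4 h, 4°C; imidazole elution) and applied to the column; the flowthrough was collected. Columns were washed with 10 mM HEPES, 0.05% dodecyl-maltoside, 0.15 M KCl, then step-eluted with 0.3, 0.5, 1.0 M KCl. Unboiled fractions went to 4–20% SDS-PAGE and anti-His (1 µg/ml, overnight 4°C) western with IRDye secondary.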
# FeoB = format: binding, P. aeruginosa PAO1; conditions: overnight 4°C, 0.15 M NaCl; eluted with 0.5 and 1 M KCl, not 0.3 M KCl; n = 3 experiments
# Summary of the method: as §1
# [7] = Solubility of synthetic loop peptides in solvents; format: physicochemical; conditions: lyophilized synthetic peptide, acetylated and amidated
# Summary of the method: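 Synthetic outer-loop peptides were N-acetylated and C-amidated, ≥95% HPLC purity, and stored lyophilized at −80°C. Each was […] as required before competition binding at 0–250 µM.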
molecule,measurement,setting,value
NCCCCNCCCN [spermidine],concentrations toxic for PA14,P. aeruginosa PA14 [1],greater than 100 µM
same,effect of exogenous polyamine on N-104 bactericidal activity,"P. aeruginosa PA14 [2]; PA14, 5 µM N-104 plus polyamine at or below 100 µM, n = 3 experiments",inhibited N-104 bactericidal activity in a concentration-dependent manner
Ac-AKAGKGMHGGVPGG-NH2 [N-80/C-25],effect on ^14C-spermidine uptake,[3],almost similar inhibitory effect
Ac-AQKLLKKFSLLKPWA [N-104],killing of PA14 transposon mutant lacking YaiW,[4],partially resistant
same,capture of thrombin from human tears by column immobilized peptide,thrombin,binds
same,effect of peptide alone on C. elegans,[5],no apparent effect
same,development of resistance of PA14,P. aeruginosa PA14 [6],No stable resistance
same,binding of His tagged PotH to column immobilized peptide,PotH,high affinity ligation
same,binding of His tagged FeoB to column immobilized peptide,FeoB,high affinity ligation
same,dependence of PA14 killing efficacy on osmolarity,P. aeruginosa PA14 [2]; two osmolalities (30 and 300 mOsm/l),efficacy diminishes as osmolarity increases
Ac-AQKLLKKFSLSKPWA [N-104:L115S],minimum inhibitory concentration (MIC),P. aeruginosa PA14 [2],2 µM
Ac-AQKLLKKFSSLKPWA [N-104:L114S],minimum inhibitory concentration (MIC),P. aeruginosa PA14 [2],2 µM
Ac-GAFFGQGGA-NH2 [FeoB outer loop 3 synthetic peptide],solubility in water and organic solvents,[7],"not water, DMSO, methanol, isopropanol nor acetonitrile soluble"
same,solvent in which the peptide dissolved,[7],ammonia water and acetic acid
Ac-INIGGALQP-NH2 [FeoB outer loop 1 synthetic peptide],solubility in water and organic solvents,[7],"not water, DMSO, methanol, isopropanol nor acetonitrile soluble"
same,solvent in which the peptide dissolved,[7],formic or acetic acid
EDASSDSTGADPAQEAGTSKPNEE-NH2 [C-95],capture of thrombin from human tears by column immobilized peptide,thrombin,None bound
same,binding of His tagged PotH to column immobilized peptide,PotH,Neither bound
same,binding of His tagged FeoB to column immobilized peptide,FeoB,Neither bound
